Measurements as given in ChEMBL document CHEMBL5661979, “Pharmacological inhibition of BMK1 suppresses tumor growth through promyelocytic leukemia protein” (Cancer Cell, 2010).

Columns and labels:
Type in all cases: subcellular
[1] = molecular target: Cyclin-dependent kinase 7 (Homo sapiens, UniProt P50613); experiment: Inhibition of CDK7 in human HeLa cells lysate pre incubated for 15 mins followed by ATP acyl phosphate probe addition and measured after 10 mins by LC-MS/MS analysis
Method in brief: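 KiNativ profiling in HeLa lysate (5 mg/mL total protein). Lysate incubated 15 min with inhibitor at 50, 10, 2, 0.8 or 0 μM. ATP or ADP acylphosphate probe then added (5 μM final) and reacted 10 min. Reaction stopped with urea and analysed by targeted MS, using up to four fragment ions per kinase peptide-probe conjugate. % inhibition taken against untreated lysate. Run in duplicate.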

[2] = molecular target: Phosphatidylinositol 4-kinase alpha (Homo sapiens, UniProt P42356); experiment: Inhibition of PIK4CA in human HeLa cells lysate at 10 uM pre incubated for 15 mins followed by ATP acyl phosphate probe addition and measured after 10 mins by LC-MS/MS analysis relative to control; settings: time 25.0 min
[3] = molecular target: Hepatocyte growth factor receptor (Homo sapiens, UniProt P08581); experiment: Inhibition of MET in human HeLa cells lysate pre incubated for 15 mins followed by ATP acyl phosphate probe addition and measured after 10 mins by LC-MS/MS analysis
[4] = molecular target: T1, Serine/threonine-protein kinase TAO2 (Homo sapiens) (UniProt Q9UL54); experiment: Inhibition of TAO2 in human HeLa cells lysate at 10 uM pre incubated for 15 mins followed by ATP acyl phosphate probe addition and measured after 10 mins by LC-MS/MS analysis relative to control; settings: time 25.0 min
T1 sequence (whole entry): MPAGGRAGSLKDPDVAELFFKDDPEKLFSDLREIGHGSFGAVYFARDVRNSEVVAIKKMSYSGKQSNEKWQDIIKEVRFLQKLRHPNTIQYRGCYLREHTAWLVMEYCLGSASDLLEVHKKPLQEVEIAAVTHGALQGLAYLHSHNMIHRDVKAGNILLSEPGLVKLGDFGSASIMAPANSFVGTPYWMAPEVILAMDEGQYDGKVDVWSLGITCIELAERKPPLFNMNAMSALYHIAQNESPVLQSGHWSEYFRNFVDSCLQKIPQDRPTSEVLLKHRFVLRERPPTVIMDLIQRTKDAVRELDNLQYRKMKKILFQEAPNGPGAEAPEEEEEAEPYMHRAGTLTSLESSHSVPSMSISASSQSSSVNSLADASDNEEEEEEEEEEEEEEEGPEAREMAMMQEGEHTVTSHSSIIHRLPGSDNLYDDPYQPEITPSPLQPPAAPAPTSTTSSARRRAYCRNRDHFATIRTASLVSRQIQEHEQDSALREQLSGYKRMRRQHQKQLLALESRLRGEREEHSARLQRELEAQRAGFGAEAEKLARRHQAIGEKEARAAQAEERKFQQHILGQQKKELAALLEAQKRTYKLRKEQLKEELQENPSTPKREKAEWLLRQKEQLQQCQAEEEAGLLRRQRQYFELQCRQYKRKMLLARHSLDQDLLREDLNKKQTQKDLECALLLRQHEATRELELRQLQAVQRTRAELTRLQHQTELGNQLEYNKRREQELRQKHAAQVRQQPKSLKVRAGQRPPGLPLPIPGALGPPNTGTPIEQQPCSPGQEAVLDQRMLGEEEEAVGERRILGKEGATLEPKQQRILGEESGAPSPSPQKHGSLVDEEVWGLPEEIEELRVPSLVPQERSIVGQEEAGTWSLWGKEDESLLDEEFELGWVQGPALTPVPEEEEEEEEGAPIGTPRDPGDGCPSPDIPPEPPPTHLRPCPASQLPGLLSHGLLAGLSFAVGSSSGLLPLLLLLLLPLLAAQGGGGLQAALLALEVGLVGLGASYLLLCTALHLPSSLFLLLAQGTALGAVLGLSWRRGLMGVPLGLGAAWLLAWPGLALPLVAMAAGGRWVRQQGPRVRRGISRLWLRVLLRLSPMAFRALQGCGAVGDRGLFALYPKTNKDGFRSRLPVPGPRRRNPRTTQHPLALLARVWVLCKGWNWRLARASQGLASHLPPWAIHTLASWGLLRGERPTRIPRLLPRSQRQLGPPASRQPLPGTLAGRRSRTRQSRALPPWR

[5] = molecular target: T2, Serine/threonine-protein kinase Sgk3 (Homo sapiens) (UniProt Q96BR1); experiment: Inhibition of SGK3 in human HeLa cells lysate at 10 uM pre incubated for 15 mins followed by ADP acyl phosphate probe addition and measured after 10 mins by LC-MS/MS analysis relative to control; settings: time 25.0 min
T2 sequence (whole entry): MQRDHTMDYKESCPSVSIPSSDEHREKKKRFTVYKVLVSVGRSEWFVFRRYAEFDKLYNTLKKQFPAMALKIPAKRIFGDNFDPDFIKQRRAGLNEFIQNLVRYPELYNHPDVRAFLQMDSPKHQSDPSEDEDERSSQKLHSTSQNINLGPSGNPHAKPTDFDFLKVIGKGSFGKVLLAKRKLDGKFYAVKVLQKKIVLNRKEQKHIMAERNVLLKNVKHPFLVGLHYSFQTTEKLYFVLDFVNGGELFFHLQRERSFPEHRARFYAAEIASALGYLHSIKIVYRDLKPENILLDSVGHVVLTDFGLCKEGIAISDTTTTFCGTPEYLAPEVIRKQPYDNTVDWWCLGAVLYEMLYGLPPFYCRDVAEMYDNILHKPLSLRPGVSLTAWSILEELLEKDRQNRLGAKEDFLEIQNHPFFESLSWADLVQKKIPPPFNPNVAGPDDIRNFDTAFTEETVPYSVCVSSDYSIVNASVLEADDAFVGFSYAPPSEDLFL

[6] = molecular target: Phosphatidylinositol 4-kinase beta (Homo sapiens, UniProt Q9UBF8); experiment: Inhibition of PIK4CB in human HeLa cells lysate at 10 uM pre incubated for 15 mins followed by ATP acyl phosphate probe addition and measured after 10 mins by LC-MS/MS analysis relative to control; settings: time 25.0 min
[7] = molecular target: Serine/threonine-protein kinase MARK2 (Homo sapiens, UniProt Q7KZI7); experiment: Inhibition of MARK2 in human HeLa cells lysate pre incubated for 15 mins followed by ADP acyl phosphate probe addition and measured after 10 mins by LC-MS/MS analysis
[8] = molecular target: STE20-like serine/threonine-protein kinase (Homo sapiens, UniProt Q9H2G2); experiment: Inhibition of SLK in human HeLa cells lysate at 50 uM pre incubated for 15 mins followed by ATP acyl phosphate probe addition and measured after 10 mins by LC-MS/MS analysis relative to control; settings: time 25.0 min
[9] = molecular target: Tyrosine-protein kinase receptor UFO (Homo sapiens, UniProt P30530); experiment: Inhibition of AXL in human HeLa cells lysate pre incubated for 15 mins followed by ADP acyl phosphate probe addition and measured after 10 mins by LC-MS/MS analysis
Method in brief: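 KiNativ-type profiling in HeLa lysate (5 mg/mL total protein). Lysate preincubated 15 min with inhibitor at 50, 10, 2, 0.8 or 0 μM, then ATP or ADP acylphosphate probe added (5 μM final) for 10 min. Reaction stopped with urea and analysed by targeted MS, using up to four fragment ions per kinase peptide-probe conjugate. % inhibition calculated against untreated lysate. Duplicate reactions.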

Chain of Phosphatidylinositol 4-kinase beta (Q9UBF8 2-816 limits assumed): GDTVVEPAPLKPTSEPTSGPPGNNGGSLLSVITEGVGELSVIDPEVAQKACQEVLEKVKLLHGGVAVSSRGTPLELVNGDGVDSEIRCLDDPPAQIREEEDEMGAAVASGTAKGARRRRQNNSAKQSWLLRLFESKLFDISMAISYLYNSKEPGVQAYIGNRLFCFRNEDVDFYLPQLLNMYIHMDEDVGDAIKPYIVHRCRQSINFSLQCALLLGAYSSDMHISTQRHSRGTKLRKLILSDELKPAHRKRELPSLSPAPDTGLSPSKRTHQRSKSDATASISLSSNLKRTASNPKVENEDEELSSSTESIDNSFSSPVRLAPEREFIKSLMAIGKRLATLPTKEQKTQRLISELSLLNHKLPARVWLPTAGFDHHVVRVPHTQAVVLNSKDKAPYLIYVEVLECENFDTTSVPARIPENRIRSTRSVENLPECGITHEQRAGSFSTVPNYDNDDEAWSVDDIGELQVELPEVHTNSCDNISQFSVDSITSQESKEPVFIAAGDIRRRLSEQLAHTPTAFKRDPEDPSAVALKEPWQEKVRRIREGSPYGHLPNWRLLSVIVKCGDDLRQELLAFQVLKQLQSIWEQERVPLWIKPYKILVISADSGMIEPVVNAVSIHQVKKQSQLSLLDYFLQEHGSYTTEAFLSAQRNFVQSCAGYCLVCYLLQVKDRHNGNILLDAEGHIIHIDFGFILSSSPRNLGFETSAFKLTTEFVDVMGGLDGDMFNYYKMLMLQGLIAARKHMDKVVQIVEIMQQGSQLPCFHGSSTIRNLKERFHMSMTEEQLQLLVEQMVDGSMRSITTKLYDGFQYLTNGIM
Chain of Serine/threonine-protein kinase MARK2 (Q7KZI7 whole entry): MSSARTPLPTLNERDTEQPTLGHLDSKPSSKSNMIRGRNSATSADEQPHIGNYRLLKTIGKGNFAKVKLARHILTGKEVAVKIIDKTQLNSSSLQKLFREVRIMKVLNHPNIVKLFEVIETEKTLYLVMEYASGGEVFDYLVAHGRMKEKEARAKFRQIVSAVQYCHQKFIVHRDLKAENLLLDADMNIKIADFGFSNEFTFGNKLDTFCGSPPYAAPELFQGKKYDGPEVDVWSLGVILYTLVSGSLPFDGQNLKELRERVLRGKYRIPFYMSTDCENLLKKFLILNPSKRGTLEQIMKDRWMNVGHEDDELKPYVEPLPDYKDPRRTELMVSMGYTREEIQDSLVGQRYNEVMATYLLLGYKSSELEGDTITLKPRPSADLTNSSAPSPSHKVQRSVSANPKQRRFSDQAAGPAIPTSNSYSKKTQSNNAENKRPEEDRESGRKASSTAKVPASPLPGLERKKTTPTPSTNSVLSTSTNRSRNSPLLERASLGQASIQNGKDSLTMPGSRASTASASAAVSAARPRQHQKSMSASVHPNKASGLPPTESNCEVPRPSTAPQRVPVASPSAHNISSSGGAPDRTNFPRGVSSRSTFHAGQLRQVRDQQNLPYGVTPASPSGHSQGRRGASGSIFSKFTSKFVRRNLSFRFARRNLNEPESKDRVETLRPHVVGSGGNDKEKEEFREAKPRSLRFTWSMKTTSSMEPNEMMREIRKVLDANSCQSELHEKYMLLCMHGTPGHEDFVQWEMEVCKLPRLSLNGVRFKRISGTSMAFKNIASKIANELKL
Chain of Phosphatidylinositol 4-kinase alpha (P42356 whole entry, looked up): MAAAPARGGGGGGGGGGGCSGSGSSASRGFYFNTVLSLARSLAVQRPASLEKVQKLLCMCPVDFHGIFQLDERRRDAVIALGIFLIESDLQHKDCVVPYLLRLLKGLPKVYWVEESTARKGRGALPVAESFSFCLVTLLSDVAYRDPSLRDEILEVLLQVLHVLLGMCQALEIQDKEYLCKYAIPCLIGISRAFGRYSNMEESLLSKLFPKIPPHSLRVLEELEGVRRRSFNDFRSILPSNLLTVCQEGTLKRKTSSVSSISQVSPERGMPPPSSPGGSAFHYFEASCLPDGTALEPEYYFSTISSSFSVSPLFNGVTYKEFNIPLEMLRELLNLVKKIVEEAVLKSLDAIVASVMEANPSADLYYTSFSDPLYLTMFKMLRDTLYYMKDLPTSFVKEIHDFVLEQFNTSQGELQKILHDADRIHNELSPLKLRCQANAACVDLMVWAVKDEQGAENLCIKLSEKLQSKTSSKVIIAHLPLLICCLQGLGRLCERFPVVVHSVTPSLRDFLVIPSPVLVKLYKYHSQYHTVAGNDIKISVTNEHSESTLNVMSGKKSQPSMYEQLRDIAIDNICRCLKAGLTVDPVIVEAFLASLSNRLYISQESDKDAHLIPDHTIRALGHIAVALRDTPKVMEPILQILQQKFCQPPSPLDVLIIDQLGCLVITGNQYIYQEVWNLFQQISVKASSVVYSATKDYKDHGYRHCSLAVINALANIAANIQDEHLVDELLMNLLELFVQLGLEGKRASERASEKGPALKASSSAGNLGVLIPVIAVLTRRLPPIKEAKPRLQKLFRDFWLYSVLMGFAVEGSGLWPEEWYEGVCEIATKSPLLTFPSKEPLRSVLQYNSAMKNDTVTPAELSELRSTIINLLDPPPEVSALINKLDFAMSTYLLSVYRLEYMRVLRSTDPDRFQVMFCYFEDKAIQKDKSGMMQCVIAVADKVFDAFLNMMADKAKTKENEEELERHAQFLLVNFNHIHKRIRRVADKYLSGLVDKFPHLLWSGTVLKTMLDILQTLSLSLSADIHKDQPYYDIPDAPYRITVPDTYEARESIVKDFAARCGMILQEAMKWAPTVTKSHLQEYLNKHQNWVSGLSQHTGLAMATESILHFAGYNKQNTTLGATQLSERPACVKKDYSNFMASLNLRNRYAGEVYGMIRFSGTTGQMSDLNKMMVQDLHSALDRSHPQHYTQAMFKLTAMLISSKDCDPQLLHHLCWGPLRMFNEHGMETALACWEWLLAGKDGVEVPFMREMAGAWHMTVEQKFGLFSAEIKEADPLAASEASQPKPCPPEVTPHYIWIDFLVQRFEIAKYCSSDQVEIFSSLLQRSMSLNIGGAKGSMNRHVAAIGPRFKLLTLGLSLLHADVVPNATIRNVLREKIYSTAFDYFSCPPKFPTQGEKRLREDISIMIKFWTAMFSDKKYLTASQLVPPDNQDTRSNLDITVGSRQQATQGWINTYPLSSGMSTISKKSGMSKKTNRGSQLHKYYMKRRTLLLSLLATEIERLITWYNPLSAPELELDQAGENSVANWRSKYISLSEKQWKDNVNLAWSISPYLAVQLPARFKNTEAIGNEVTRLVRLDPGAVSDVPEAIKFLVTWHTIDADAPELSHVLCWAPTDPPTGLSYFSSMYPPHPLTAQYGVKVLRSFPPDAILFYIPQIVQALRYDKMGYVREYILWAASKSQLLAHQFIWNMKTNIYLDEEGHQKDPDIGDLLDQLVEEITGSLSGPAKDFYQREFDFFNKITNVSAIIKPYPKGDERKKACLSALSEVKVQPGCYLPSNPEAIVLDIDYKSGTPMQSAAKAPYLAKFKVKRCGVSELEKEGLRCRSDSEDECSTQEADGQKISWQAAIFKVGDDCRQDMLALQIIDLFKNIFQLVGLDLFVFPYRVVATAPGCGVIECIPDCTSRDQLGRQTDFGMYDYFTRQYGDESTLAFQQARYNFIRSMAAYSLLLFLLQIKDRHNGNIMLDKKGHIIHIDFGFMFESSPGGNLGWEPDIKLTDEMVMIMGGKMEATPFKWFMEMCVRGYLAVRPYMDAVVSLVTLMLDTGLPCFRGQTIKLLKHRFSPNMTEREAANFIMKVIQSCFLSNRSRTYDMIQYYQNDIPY
Chain of Hepatocyte growth factor receptor (P08581 whole entry): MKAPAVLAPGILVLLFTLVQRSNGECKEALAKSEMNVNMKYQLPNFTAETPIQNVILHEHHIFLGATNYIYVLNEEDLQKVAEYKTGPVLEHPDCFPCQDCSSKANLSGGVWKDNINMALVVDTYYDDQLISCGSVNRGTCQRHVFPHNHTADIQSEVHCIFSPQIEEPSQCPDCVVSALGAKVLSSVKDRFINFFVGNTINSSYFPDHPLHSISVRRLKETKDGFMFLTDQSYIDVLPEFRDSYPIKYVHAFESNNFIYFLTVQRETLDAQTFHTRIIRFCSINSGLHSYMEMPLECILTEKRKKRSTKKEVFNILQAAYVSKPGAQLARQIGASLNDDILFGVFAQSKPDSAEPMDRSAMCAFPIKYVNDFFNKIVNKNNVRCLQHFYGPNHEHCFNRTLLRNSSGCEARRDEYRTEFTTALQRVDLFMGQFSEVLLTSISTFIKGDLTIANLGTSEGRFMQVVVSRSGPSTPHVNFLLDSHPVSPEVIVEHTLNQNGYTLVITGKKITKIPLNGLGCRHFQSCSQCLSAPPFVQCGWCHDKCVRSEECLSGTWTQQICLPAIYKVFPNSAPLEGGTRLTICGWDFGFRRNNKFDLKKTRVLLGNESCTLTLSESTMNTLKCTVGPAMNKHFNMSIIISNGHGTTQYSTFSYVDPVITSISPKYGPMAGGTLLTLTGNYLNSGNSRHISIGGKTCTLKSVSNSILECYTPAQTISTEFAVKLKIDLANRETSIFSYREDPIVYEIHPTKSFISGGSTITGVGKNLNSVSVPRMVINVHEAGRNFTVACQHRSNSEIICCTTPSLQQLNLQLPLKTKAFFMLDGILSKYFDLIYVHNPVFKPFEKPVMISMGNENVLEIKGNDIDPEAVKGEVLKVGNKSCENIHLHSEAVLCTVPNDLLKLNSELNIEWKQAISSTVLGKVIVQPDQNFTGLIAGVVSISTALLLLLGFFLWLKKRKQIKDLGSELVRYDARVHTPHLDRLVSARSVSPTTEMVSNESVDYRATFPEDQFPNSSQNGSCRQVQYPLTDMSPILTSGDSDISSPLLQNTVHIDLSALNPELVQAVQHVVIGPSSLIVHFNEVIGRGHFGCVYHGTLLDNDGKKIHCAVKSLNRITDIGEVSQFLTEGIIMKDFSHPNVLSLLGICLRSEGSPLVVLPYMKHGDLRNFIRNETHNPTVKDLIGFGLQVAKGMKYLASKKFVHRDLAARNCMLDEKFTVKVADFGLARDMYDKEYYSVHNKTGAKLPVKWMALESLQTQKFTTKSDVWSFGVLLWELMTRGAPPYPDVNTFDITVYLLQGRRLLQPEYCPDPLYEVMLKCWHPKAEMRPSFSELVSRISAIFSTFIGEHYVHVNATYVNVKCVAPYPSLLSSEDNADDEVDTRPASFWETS

Which results are given for CCOc1cc(N2CCC(O)CC2)ccc1Nc1ncc2c(n1)N(C)c1ccccc1C(=O)N2C?
IC50 [1]: > 50 µM; inhibition [2]: 7.7%; IC50 [3]: > 50 µM; inhibition [4]: 3.3%; inhibition [5]: -0.3%; inhibition [6]: 25.8%; IC50 [7]: > 50 µM; inhibition [8]: 5.7%; IC50 [9]: > 50 µM
